Results of several laboratories.
Target: Serine/threonine-protein kinase 17A (STK17A, Homo sapiens, UniProt Q9UEE5)
Sequence (Q9UEE5 1-414, as in one of the studies): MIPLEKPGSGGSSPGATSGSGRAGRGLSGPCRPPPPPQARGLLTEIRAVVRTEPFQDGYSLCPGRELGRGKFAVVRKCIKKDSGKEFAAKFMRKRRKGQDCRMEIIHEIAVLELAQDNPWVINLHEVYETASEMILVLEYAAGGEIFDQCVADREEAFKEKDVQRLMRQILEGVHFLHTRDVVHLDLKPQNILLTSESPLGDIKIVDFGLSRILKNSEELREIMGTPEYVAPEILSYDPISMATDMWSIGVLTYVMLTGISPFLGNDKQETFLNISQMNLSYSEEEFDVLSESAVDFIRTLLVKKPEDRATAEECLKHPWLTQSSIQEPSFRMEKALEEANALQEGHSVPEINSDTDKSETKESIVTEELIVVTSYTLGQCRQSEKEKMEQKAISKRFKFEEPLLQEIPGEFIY

| SMILES | observed | mode | method | tested at | measurement | value |
| --- | --- | --- | --- | --- | --- | --- |
| Cc1noc([C@H]2C[C@@H](c3ccc(C(F)(F)F)cc3)CN(C(=O)N3CCS(=O)(=O)C3)C2)n1 | cell-free assay | – | competition with immobilised ligand | 1 µM | remaining binding | 100% |
| Cc1ccc(NC(=O)c2ccc(CN3CCN(C)CC3)cc2)cc1Nc1nc(-c2cccnc2)cs1 | cell-free assay | – | – | 0.5 µM | remaining signal | 104% |
| CN1CCc2cc(Nc3ncc(C4CC4)c(NCCCNC(=O)C4CCC4)n3)ccc2C1 | enzyme activity | inhibitor | radiometric | 1 µM | remaining activity | 3% |
| CN1CC(Oc2cnc(C#N)cc2-c2ccn3nc(NC(=O)C4CC4)cc3c2)C1 | enzyme activity | inhibitor | – | 1 µM | inhibition | 10% |
| Cc1ccc(Nc2nccc(N(C)c3ccc4c(C)n(C)nc4c3)n2)cc1S(N)(=O)=O | cell-free assay | – | – | 0.3 µM | inhibition | -6% |
| Cc1c(NC(=O)c2cc(C(N)=O)nc3cc(F)ccc23)c(C(F)(F)F)nn1Cc1ccc(C#N)cc1 | cell-free assay | – | competition with immobilised ligand | 1 µM | remaining binding | 90% |
| N#CCCc1ccc2c(c1)-c1[nH]c3ccc([N+](=O)[O-])cc3c1CC(=O)N2 | cell-free assay | – | – | 0.5 µM | remaining signal | 46.8% |
| CNC(=O)c1cc(Oc2ccc(NC(=O)Nc3ccc(Cl)c(C(F)(F)F)c3)cc2)ccn1 | cell-free assay | – | – | 10 µM | inhibition | 31% |
| Brc1cnc(Nc2cccc(CN3CCOCC3)c2)nc1NCCc1c[nH]cn1 | enzyme activity | inhibitor | radiometric | 1 µM | remaining activity | 8% |
| CC(=O)C1=C(C)N(c2cccc(C(F)(F)F)c2)C(=O)N[C@@H]1c1ccc(C#N)nc1 | cell-free assay | – | competition with immobilised ligand | 1 µM | remaining binding | 93.7% |
| Oc1cccc(-c2nc(N3CCOCC3)c3oc4ncccc4c3n2)c1 | cell-free assay | – | – | 0.5 µM | remaining signal | 93.8% |
| Cc1nn(CC(F)(F)F)cc1Nc1ncc(Br)c(NCCCNC(=O)C2CCC2)n1 | enzyme activity | inhibitor | radiometric | 1 µM | remaining activity | 5% |
| Cc1cc(NC(=O)c2cccc3cc(-c4cccc5[nH]nc(N)c45)ccc23)ccc1F | enzyme activity | inhibitor | – | 0.1 µM | activity vs control | 81% |
| CC(=O)c1c(NS(C)(=O)=O)c2cc(-c3ccc(Cl)cc3)c(-c3ccc(Cl)cc3Cl)nc2n(C)c1=O | cell-free assay | – | competition with immobilised ligand | 1 µM | remaining binding | 88% |
| Cc1nn(CC(F)(F)F)cc1Nc1nccc(NCCc2cnc[nH]2)n1 | enzyme activity | inhibitor | radiometric | 1 µM | remaining activity | 99% |
| CC1CCCN1c1nccc(-c2cnn3ncccc23)n1 (stereo not shown) | binding | – | – | 1 µM | remaining binding | 84% |
| Cc1c[nH]c2nccc(Oc3c(F)cc(Nc4cc(Cl)nc(N)n4)cc3F)c12 | cell-free assay | – | competition with immobilised ligand | 0.1 µM | remaining binding | 100% |
| NS(=O)(=O)c1ccc(CNc2nc(Nc3cccc(NC(=O)N4CCCC4)c3)ncc2Br)cc1 | enzyme activity | inhibitor | radiometric | 1 µM | remaining activity | 41% |
| C[C@@H](c1cccc(C#N)c1)n1cc(Cl)cc(C(N)=O)c1=N | cell-free assay | – | competition with immobilised ligand | 1 µM | remaining binding | 89% |
| c1cc(CN2CCOCC2)cc(Nc2ncc(C3CC3)c(NCCc3c[nH]cn3)n2)c1 | enzyme activity | inhibitor | radiometric | 1 µM | remaining activity | 50% |
| COc1cc2ncnc(Nc3ccc(F)c(Cl)c3)c2cc1OCCCN1CCOCC1 | cell-free assay | – | – | 0.5 µM | remaining signal | 96% |
| O=C(NCCCNc1ccnc(Nc2cccc(NC(=O)N3CCCC3)c2)n1)C1CCC1 | enzyme activity | inhibitor | radiometric | 1 µM | remaining activity | 18% |
| O=C(Nc1ccc(Oc2ccc(F)cc2)cc1)N1CCc2ncccc2[C@H]1c1ccc(F)cc1 | cell-free assay | – | competition with immobilised ligand | 1 µM | remaining binding | 86% |
| Cc1nn(CC(F)(F)F)cc1Nc1ncc(C2CC2)c(NCCc2c[nH]cn2)n1 | enzyme activity | inhibitor | radiometric | 1 µM | remaining activity | 107% |
| N#CC1(c2ccccn2)CCN(Cc2cc(C(=O)N3CCCC3)c(=O)n3ccccc23)CC1 | cell-free assay | – | competition with immobilised ligand | 1 µM | remaining binding | 96% |
